Our source for the IC50 values is ChEMBL document CHEMBL4177705, “Antiplasmodial alkaloids from bulbs of Amaryllis belladonna Steud” (Bioorg Med Chem Lett, 2018).

In assay [1] the test system is Plasmodium falciparum. The experiment in a line: Antiplasmodial activity against chloroquine-resistant ring stage Plasmodium falciparum Dd2 after 72 hrs by SYBR green 1 dye based assay. It counts as functional, organism-based.
Assay [2] deals with A2780. The assay can be described thus: Cytotoxicity against human A2780 cells. Format: cell-based. The gist of the method:
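Antiproliferative assay on the A2780 ovarian cell line, reported as IC50 in µM.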

The mark [3] stands for this setting: Plasmodium falciparum, Dd2, 72 h, read-out: IC50.
Where [4] appears, read: Homo sapiens, A2780, read-out: IC50.

For the molecule `O=c1c2cc3c(cc2c2cccc4ccn1c42)OCO3`, the IC50 – broadly, the midpoint of a concentration-inhibition curve – was “Not Active” in assay [1] and “Non-Toxic” in assay [2] (a2780). On to `COc1c2c(cc3c1OCO3)[C@@]13CC[N@@](C2)[C@@H]1[C@H](O)[C@H](OC)C[C@H]3O`, for which the IC50 in assay [1] (setting [3]) is 37 µM; in assay [2] (setting [4]), more than 60 µM. Taken in the same sequence, the figures for `COc1c2c(cc3c1OCO3)[C@]13C=C[C@H](OC)C[C@H]1[N@](C2)C[C@H]3OC(C)=O` were 35 µM and more than 60 µM.

On to `COc1c2c(cc3c1OCO3)[C@]13C=C[C@H](OC)C[C@H]1[N@](C2)C[C@H]3O`, for which the IC50 is 7.3 µM in assay [1] (setting [3]) and more than 60 µM in assay [2] (setting [4]). On the same counts, the results for `CC(=O)O[C@@H]1CC=C2CCN3Cc4cc5c(cc4[C@H]1[C@@H]23)OCO5` [ACETYLCARANINE] are 3.5 µM and 56 µM.

On to `C[C@@H]1CC[C@H]2[C@@H](C)C(=O)O[C@@H]3O[C@@]4(C)CC[C@@H]1[C@]32OO4` [ARTEMISININ], for which, in assay [1] (setting [3]), the IC50 worked out at 0.0121 µM. Turning to `COC1=CC(=O)[C@@]23CCN(Cc4c2cc2c(c4OC)OCO2)[C@@H]3C1` [DISTICHAMINE], the IC50 in assay [1] (setting [3]) is more than 50 µM; in assay [2] (setting [4]), more than 60 µM.
